Test results published in publication PMC4780725 (Drug Design, Development and Therapy, 2016).

Legend:
[1] = Stability in phosphate buffer by UV-visible absorption spectra; format: physicochemical; details: phosphate buffer pH 7.4, 250 to 600 nm, every 5 minutes for more than 25 minutes
Procedure, shortened: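 Test compound was dissolved and diluted in DMSO, then mixed into phosphate buffer at pH 7.4. Optical density from 250 to 600 nm was recorded every 5 min for more than 25 min.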

GES-1 cells = experiment: MTT cell viability assay, GES-1 normal gastric mucosa epithelial cells; format: cell-based; details: Homo sapiens, GES1, 72 h, read-out: IC50 values of compounds on cells, GES-1
Procedure, shortened: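 GES-1 cells were grown in RPMI-1640 with 10% FBS at 37°C and 5% CO2, seeded at ~5,000 cells/well, then exposed for 72 h to 0.096, 0.48, 2.4, 12 and 60 µM compound. MTT was added for 4 h, formazan dissolved in DMSO, and absorbance read at 490 nm. Inhibition was calculated against the DMSO control, and IC50 is the concentration giving 50% inhibition. At least three independent experiments were run.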

[2] = tested on: SGC-7901 or BGC-823 cells; experiment: Clonogenic assay; format: cell-based, human; details: 5 µM, 24 hours treatment, then 7 days in fresh medium
Procedure, shortened: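 SGC-7901 or BGC-823 cells were exposed to test compound (2.5 or 5 µM) or DMSO for 24 h. The medium was then replaced with fresh medium and colonies grew for 7 days before crystal violet staining and photography.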

[3] = tested on: SGC-7901 or BGC-823 cells; experiment: Cell cycle analysis by flow cytometry; format: cell-based, human; details: 24 hours
Procedure, shortened: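 Cells in RPMI-1640 with 10% FBS were exposed for 24 h to test compound (5 or 10 µM, or 20 µM for the reference) or DMSO. All cells were collected by trypsinization, PBS-washed, fixed in 75% ethanol for 1 h at −20°C, washed, and stained with PI for 15 min at 4°C in the dark. G0/G1, S and G2/M fractions were measured by FACS, from three separate treatments.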

[4] = tested on: SGC-7901 and BGC-823 cells; experiment: Matrigel invasion assay; format: cell-based, human; details: 24 hours; Da0324 5 or 10 µM, curcumin 10 µM
Procedure, shortened: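 Transwell inserts were coated with Matrigel and air-dried for 2 h at room temperature. Cells at 1×10^6 cells/mL in serum-free RPMI-1640 with compound or DMSO were placed in the upper chamber, with RPMI-1640 plus 10% FBS below, for 24 h at 37°C. Cells on the lower surface were fixed, crystal violet-stained and counted by light microscopy as the mean of three fields, from three separate treatments.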

SGC-7901 cells = experiment: MTT cell viability assay, SGC-7901; format: cell-based, human; details: read-out: IC50 values of compounds on cells, SGC-7901, 72 hours, SGC-7901 gastric cancer cells
Procedure, shortened: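 SGC-7901 cells were seeded at ~5,000/well and exposed 72 h to test compound at 0.096, 0.48, 2.4, 12 and 60 µM. MTT was added for 4 h, formazan dissolved in DMSO and absorbance read at 490 nm. Inhibition ratio = (1 − A treated/A DMSO control) × 100%. IC50, the concentration giving 50% inhibition of proliferation, was calculated by curve fitting.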

[5] = tested on: p65 nuclear translocation in SGC-7901 cells; experiment: p65 nuclear translocation, Western blot of nuclear extracts, SGC-7901; format: cell-based, human; details: SGC-7901, pretreatment 60 minutes, TNF-α 1 ng/mL 60 minutes
Procedure, shortened: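 SGC-7901 cells were pretreated for 60 min with test compound (10 or 20 µM), a reference NF-κB inhibitor or DMSO, then stimulated with TNF-α at 1 ng/mL for 60 min. Cells were trypsinized and washed thrice in ice-cold PBS. Cytoplasmic extract came from Buffer A (10 min on ice) plus Buffer B (1 min) and a 16,000× g spin for 5 min; nuclear extract from the pellet in Buffer C for 40 min on ice. Nuclear p65 was normalized to Lamin B and cytoplasmic p65 to GAPDH.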

[6] = tested on: p65 nuclear translocation in BGC-823 cells; experiment: p65 nuclear translocation, immunofluorescence, BGC-823; format: cell-based, human; details: BGC-823, 20 µM, 60 minutes before TNF-α
Procedure, shortened: (§1)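 Cells were pretreated 60 min with DMSO, test compound (20 µM) or a reference NF-κB inhibitor (20 µM), then stimulated with TNF-α 1 ng/mL for 60 min. After an ice-cold PBS wash, cells were fixed 10 min at room temperature and blocked 1 h. They were incubated overnight at 4°C with rabbit anti-p65, then anti-rabbit Cy3 for 1 h in the dark, and DAPI for 5 min. Fluorescence microscopy at 20×10; p65 red and nuclei blue in merged images.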

[7] = tested on: caspase 3, bcl-2, bax in SGC-7901 cells; experiment: Western blot of apoptosis-related proteins, SGC-7901; format: cell-based, human; details: SGC-7901, 10 µM, 24 hours
Procedure, shortened: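 SGC-7901 cells were exposed 24 h to DMSO, test compound (5, 10 or 20 µM) or a reference compound (20 µM). Lysates were cleared at 12,000× g, 4°C, and equal protein separated by SDS-PAGE. Blots were probed overnight for caspase 3, cleaved caspase 3, bax and bcl-2, with GAPDH as loading control. Bands were quantified by densitometry.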

[8] = tested on: NF-κB activation induced by TNF-α in SGC-7901 cells; experiment: Western blot of TNF-α-induced NF-κB activation; format: cell-based, human; details: SGC-7901, 10 µM, 60 minutes pretreatment, TNF-α 1 ng/mL 15 minutes
Procedure, shortened: (§2)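 SGC-7901 or BGC-823 cells were pretreated 60 min with DMSO, test compound (5, 10 or 20 µM) or a reference NF-κB inhibitor (20 µM), then stimulated with TNF-α 1 ng/mL for 15 min. Whole-cell lysates were cleared at 12,000× g, 4°C, 10 min, and equal protein run on SDS-PAGE. Blots were probed overnight for p-IKK, IκB-α and p-IκB-α, then with HRP secondaries 1 h at 37°C. Densitometry normalised to IKK and GAPDH, respectively.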

[9] = tested on: SGC-7901 or BGC-823 cells; experiment: Apoptosis by Annexin-V/PI flow cytometry; format: cell-based, human; details: 10 or 20 µM, 24 hours
Procedure, shortened: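 SGC-7901 or BGC-823 cells in RPMI-1640 with 10% FBS at 37°C, 5% CO2, were treated 24 h with test compound (10 or 20 µM), a reference compound (20 µM) or DMSO. Cells were collected, washed twice in PBS, then stained with Annexin-V for 10 min in the dark and with PI for 5 min, and analysed by FACS. Annexin+/PI− cells were scored early apoptotic and Annexin+/PI+ late apoptotic/dead; three separate treatments.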

[10] = tested on: p65 nuclear translocation in SGC-7901 cells; experiment: p65 nuclear translocation, immunofluorescence, SGC-7901; format: cell-based, human; details: SGC-7901, 20 µM, 1 hour before TNF-α
Procedure, shortened: as §1

[11] = tested on: NF-κB activation induced by TNF-α in BGC-823 cells; experiment: Western blot of TNF-α-induced NF-κB activation; format: cell-based, human; details: BGC-823, 10 µM, 60 minutes pretreatment, TNF-α 1 ng/mL 15 minutes
Procedure, shortened: as §2

Row | SMILES | Absorption intensity of the spectrum in phosphate buffer (degradation) [1] | IC50 (GES-1 cells) [µM] | Colony formation [2] | Cells arrested in the G2/M phase ([3]; 20 µM) | Invasion through Matrigel [4] | IC50 (SGC-7901 cells) [µM] | Nuclear p65 after TNF-α stimulation [5] | p65 nuclear translocation induced by TNF-α [6] | Caspase 3 level and cleavage [7] | Phosphorylation of IKK and IκB-α stimulated by TNF-α [8] | Number of early- and late-period apoptotic cells [9] | Cells arrested in the G2/M phase ([3]; 10 µM) [%] | p65 red fluorescence in cell nuclei after TNF-α [10] | Expression of p-IKK and p-IκB-α stimulated by TNF-α [11]
1 | COc1cc(/C=C/C(=O)CC(=O)/C=C/c2ccc(O)c(OC)c2)ccc1O [CUR, curcumin, reference compound] | significantly decreased | 29.1 ± 3.8 | no significant effects | ~ 10% | could similarly inhibit cell invasion | – | – | – | – | – | – | – | – | –
2 | COc1cccc(/C=C/C(=O)/C=C/c2cccc(OC)c2OC)c1OC [Compound B19, (1E,4E)-1,5-bis(2,3-dimethoxyphenyl)penta-1,4-dien-3-one] | – | 3.7 ± 1.9 | – | – | – | – | – | – | – | – | – | – | – | –
3 | Cc1ccc2nc(NCCN)c3ncc(C)n3c2c1 [BMS345541, reference compound] | – | 9.8 ± 2.5 | – | – | – | 7.8 ± 1.8 | did not significantly increase | could inhibit the p65 nuclear translocation | – | – | – | – | – | –
4 | COc1ccc(OC)c(/C=C2\CC/C(=C\c3ccc(O)c(OC)c3)C2=O)c1 [Da0324, (2E,5E)-2-(2,5-dimethoxybenzylidene)-5-(4-hydroxy-3-methoxybenzylidene)cyclopentanone] | less degraded than curcumin | 27.3 ± 8.2 | No colonies were visible | – | obviously inhibited the invasion | – | did not significantly increase | could inhibit the p65 nuclear translocation | significantly reduced caspase 3 and induced its cleavage | significantly inhibit the phosphorylation of IKK and IκB-α | significantly higher than those of the curcumin-treated cells | ~30 | the red fluorescence did not increase in the cell nuclei | similarly inhibit the expression of p-IKK and p-IκB-α
